CHRM5 PAM: human M5 muscarinic receptor positive allosteric modulators, primary screen, CHO-K1 cells, Fluo-8 calcium fluorescence; CHO-K1 hM5, ACh EC20 PAM; 0% = ACh EC20, 100% = ACh EC100; activation, % at 3 µM; 360,000 compounds, 0.3% hits; AID 624038, 2012;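 active means activation above the run cutoff, the mean activation of all test compounds plus 3 SD, cut at about 18% in these data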
Target sequence (P08912 whole entry, looked up): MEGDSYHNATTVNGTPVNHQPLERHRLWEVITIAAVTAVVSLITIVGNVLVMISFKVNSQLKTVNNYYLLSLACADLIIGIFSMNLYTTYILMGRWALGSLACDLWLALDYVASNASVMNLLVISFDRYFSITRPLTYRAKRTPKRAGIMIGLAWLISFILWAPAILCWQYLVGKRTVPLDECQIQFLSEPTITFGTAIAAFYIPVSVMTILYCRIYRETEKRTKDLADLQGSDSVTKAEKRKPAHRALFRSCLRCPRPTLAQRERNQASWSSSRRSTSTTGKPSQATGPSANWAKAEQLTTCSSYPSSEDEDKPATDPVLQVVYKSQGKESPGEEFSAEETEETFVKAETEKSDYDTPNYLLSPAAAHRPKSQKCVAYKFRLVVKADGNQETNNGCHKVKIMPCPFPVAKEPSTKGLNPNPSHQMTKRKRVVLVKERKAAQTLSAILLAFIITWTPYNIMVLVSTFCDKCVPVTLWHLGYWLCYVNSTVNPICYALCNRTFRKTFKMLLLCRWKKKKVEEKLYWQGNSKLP
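Assay system: CHO-K1 hM5 cells. Also added: acetylcholine at EC20 concentration, added after compound. Dosing: 3 µM, single dose. Times: compound preincubation 140 s before EC20 acetylcholine addition. Signal: Fluo-8 calcium fluorescence. Measure: % activation relative to EC20 and EC100 ACh responses. Repeats: singlicate, one well per test compound.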
CHRM5 agonist: human M5 muscarinic receptor agonists, primary screen, CHO-K1 cells, Fluo-8 calcium fluorescence | CHO-K1 hM5 cells; 0% DMSO wells, 100% maximal acetylcholine response | activation, % at 3 µM | 360,000 compounds, 0.19% hits | AID 624037, 2012;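 active means activation above the run's mean over test compounds plus 3 SD, cut at about 23% in these data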;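 further: signal is peak over basal fluorescence ratio across the kinetic read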
M4 PAM: human M4 muscarinic receptor positive allosteric modulators, primary screen, CHO-K1 cells, Fluo-8 calcium fluorescence. CHO-K1 hM4/Gqi5, ACh EC20; 0% = ACh EC20, 100% = maximal ACh. AID 624126, 2012. activation, % at 3 µM. Muscarinic acetylcholine receptor M4 (Homo sapiens), P08173. 360,000 compounds, 0.4% hits;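 active means activation above its plate's cutoff, the mean activation of sample wells plus 3 SD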
M4 ag: human M4 muscarinic receptor agonists, primary screen, CHO-K1 cells, Fluo-8 calcium fluorescence | Muscarinic acetylcholine receptor M4 (Homo sapiens), P08173 | CHO-K1 hM4/Gqi5; vehicle 0%, full acetylcholine response 100% | activation, % at 3 µM | 360,000 compounds, 0.14% hits | AID 624127, 2012;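 active means activation above the run mean over all test wells plus 3 SD, cut at about 32% in these data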;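 further: peak over basal fluorescence ratio per well then scaled between controls; 0% = DMSO wells and 100% = acetylcholine at EC100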
M4 antag: human M4 muscarinic receptor antagonists, primary screen, CHO cells, Fluo-8 calcium fluorescence; CHO-hM4 cells, ACh EC80; inhibition, % at 3 µM; 360,000 compounds, 0.73% hits;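 active means inhibition above its plate's cutoff, the mean inhibition of sample wells plus 3 SD, cut at about 27% in these data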;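 further: 0% = acetylcholine EC80 with DMSO and 100% = DMSO without agonist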
M5 antag: human M5 muscarinic receptor antagonists, primary screen, CHO cells, Fluo-8 calcium fluorescence. Muscarinic acetylcholine receptor M5 (Homo sapiens), P08912. CHO-hM5 cells, ACh EC80. inhibition, % at 3 µM. 360,000 compounds, 0.59% hits. AID 624040, 2012;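 active means inhibition above a per-plate cutoff, the mean of that plate's test compounds plus 3 SD, cut at about 27% in these data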;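 further: 0% = acetylcholine EC80 with DMSO and 100% = DMSO without agonist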
The depositor's hits bear a star; ! = not active in a repeat. An excerpt weighted towards active compounds, which were near 1.8% of everything screened.

SMILES	CHRM5 PAM	CHRM5 agonist	M4 PAM	M4 ag	M4 antag	M5 antag
CCOC(=O)C1CCCN(C(=S)Nc2ccc(OC)cc2)C1 (stereo unspecified)	-17.7	33.6*	-10.2	7.1	10.8	6.9
CCOC(=O)C1(Cc2cccc(OC)c2)CCN(CC2CC=CCC2)CC1 (stereo unspecified)	-3.5	-7.8	-10.0	4.5	2.5	0.1
O=C(O)c1ccc(NC(=S)NC(=O)c2cccc(COc3ccccc3)c2)cc1	-5.1	1.6	-2.4	0.4	-8.7	12.2
CC(=O)NCC(=O)OC(C)C(=O)Nc1ccc(C(C)=O)cc1 (stereo unspecified)	25.1*	-0.2	1.5	0.6	-1.0	-5.3
CCCCNC(=O)C1(C)CCCCN1C(=O)c1cccs1 (stereo unspecified)	4.2	2.0	2.5	0.1	-0.9	9.1
Nc1c(C(=O)O)sc2nc(-c3ccccc3)cc(-c3ccc(F)cc3)c12	20.6*	5.7	7.2	-0.2	-13.3	-10.4
O=C(Nc1nnc(CCS(=O)(=O)c2ccc3ccccc3c2)s1)c1cccs1	1.2	-2.5	21.2*	1.1	-6.8	-3.5
COCCNC(=O)C1CCCN(S(=O)(=O)c2cccc3nsnc23)C1 (stereo unspecified)	-3.1	-4.8	-0.6	0.9	-4.1	6.2
Cc1cc(N2CCCC2)c(F)cc1/C=C\[N+](=O)[O-]	-12.7	25.3*	-9.2	29.7	10.8	64.3*
Cc1cccc(NC(=S)NC(=O)CCc2ccccc2)c1	-1.6	-5.8	-1.7	-1.8	-0.7	-3.5
CN1C(=S)N(c2cccnc2)C(=O)/C1=C\c1ccc(N(C)C)cc1	-20.9	59.9*	-7.2	13.7	11.0	31.3*
CSCc1nnc(NC(=O)c2ccc(S(=O)(=O)N(C)C)cc2)o1	18.6*	0.0	13.6	1.5	4.3	12.7
CC(C)C(=O)Nc1ccc(N2CCCC2)cc1	0.8	-2.2	-13.1	0.0	29.6*	1.1
O=C1CCCC(=NNC(=O)c2cc3ccccc3cc2O)C1	-1.3	26.3*	4.8	6.2	3.3	-2.0
O=C(O)C1=C[C@H](c2ccc(F)cc2)C[C@H](OCc2ccc(CO)cc2)O1	0.1	1.1	2.6	1.2	5.2	13.8
Cc1ccc(-c2ccc(=O)n(CC(=O)NCCN(CC(C)C)CC(C)C)n2)cc1	24.5*	3.8	-2.8	0.4	-5.8	12.9
O=C(Nc1cccc(Cl)c1)NC1CCN(C2CCCCC2)C1 (stereo unspecified)	4.4	-11.5	-7.3	3.3	19.6	14.3
CC[n+]1c(C)sc2c(C)cc(C)cc21	26.8*	13.6	-3.4	-0.9	4.3	-6.4
Cc1cccc(C)c1NC(=O)CNC(=O)CNC(=O)c1ccc2c(c1)OCO2	-0.7	3.8	23.5*	0.5	-10.6	7.7
CC(C)(C)C(=O)Nc1ccc2c(c1)OCCOCCOc1cc(NC(=O)C(C)(C)C)ccc1OCCOCCO2	-0.1	2.1	-6.8	1.2	0.9	-17.7
C#CC[N+]1(CC#Cc2ccccc2)CCCCC1	2.4	-16.5	-5.2	2.0	-7.8	1.5
CCC(C)c1ccccc1N1CC(C(=O)N(C)CC(=O)Nc2cccc(F)c2)CC1=O (stereo unspecified)	-1.9	1.4	16.2	1.7	-4.4	0.4
CC(=O)NCCNC(=O)c1ccc(CSc2nc3ccccc3s2)cc1	0.7	-0.5	-12.8	0.7	39.4*	-4.1
CCCCC(CC)CO (stereo unspecified)	-0.1	3.4	13.8	1.2	-13.0	4.8
c1ccn2cc(C34CC5CC(CC(C5)C3)C4)nc2c1	-19.2	-17.9	-27.3	2.4	60.0*	9.6
SMILES	CHRM5 PAM	CHRM5 agonist	M4 PAM	M4 ag	M4 antag	M5 antag
N#CC(c1ccc(N)cc1)C(CC(=O)c1ccccc1)c1ccccc1 (stereo unspecified)	-1.3	-0.8	-3.5	2.6	-0.1	9.1
O=C(O)Cc1cn(Cc2cccc(Cl)c2)c2ccccc12	1.6	-1.8	25.9*	2.7	-2.3	3.6
COc1ccccc1C(=O)NC(=O)COC(=O)C1CC1C (stereo unspecified)	3.8	-2.2	11.6	0.1	-9.6	8.2
Cc1c(CCOC(=O)c2cc([N+](=O)[O-])cc([N+](=O)[O-])c2)sc[n+]1CC(=O)c1ccc(Br)cc1	-0.1	-10.6	-17.2	0.5	29.0*	2.4
O=C(C1CCCC1)N1CCCC(Nc2ccc(F)cc2)C1 (stereo unspecified)	-2.3	-2.1	-3.5	0.5	7.2	1.4
COc1ccc(C(=O)NNC(=O)CSc2nnnn2C)cc1	19.3*	2.0	12.6	0.1	1.4	-4.3
Cc1ccc(S(=O)(=O)N(C)CC(=O)NCc2ccncc2)cc1	-1.8	-1.2	4.2	0.3	-3.5	2.0
COc1ccc2c(c1)OC[C@H]1[C@H]2N2C(=O)c3ccc(C)cc3NC(=O)[C@@]2(C)[C@H]1c1ccccc1	-1.8	-2.2	5.6	2.9	-6.7	4.5
COc1ccc(C/C(C)=N/NC(=O)c2ccc(Cl)cc2)cc1	-3.1	4.1	1.3	1.4	-0.1	-5.4
Cc1ccc(C)c(Nc2nn3c(=O)c4ccc(C(=O)NCc5cccnc5)cc4nc3s2)c1	-3.8	-2.1	-5.8	-0.5	31.0*	6.6
Cc1cccn2cc(CNS(=O)(=O)c3ccc4ccccc4c3)nc12	-12.2	0.8	2.9	9.3	1.1	12.8
Cc1ccc(C(=O)N2CCCC(N3CCN(c4ccccc4C)CC3)C2)c(=O)[nH]1 (stereo unspecified)	4.4	-5.2	-0.5	0.7	-0.7	-6.7
CCN(CC)CCNC(=O)c1ccc(NC(=O)c2ccc3c(c2)CCC3)cc1	-2.1	-10.4	-4.3	1.4	-15.5	-1.1
Cc1ccc(NC(=C(C#N)C#N)c2ccccc2)cc1	-1.7	-1.8	-2.5	2.4	2.3	4.1
Cc1cnc(C(=O)OCC(=O)N2c3ccccc3NC(=O)C2(C)C)cn1	3.0	-0.7	-0.6	0.6	1.0	1.6
